According to ChEMBL document CHEMBL2346664, “Synthesis, characterization and in vitro anticancer evaluation of novel 1,2,4-triazolin-3-one derivatives” (2013):

Key:
Type in all cases: functional
[1] = Growth inhibition of human Hs 578T cells assessed as cell growth at 10 '-6 M after 48 hrs by sulforhodamine B assay; settings: read-out: Activity
[2] = system: COLO 205; experiment: Growth inhibition of human COLO205 cells assessed as cell growth at 10 '-5 M after 48 hrs by sulforhodamine B assay; settings: COLO 205, 48 h, read-out: Activity
Method in brief: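 In the same five-dose SRB screen (48 h, 37 °C, 5% CO2), percentage growth was computed at each concentration from time-zero (Tz), control (C) and treated (Ti) absorbances. The formula was [(Ti−Tz)/(C−Tz)]×100 when Ti ≥ Tz, or [(Ti−Tz)/Tz]×100 when Ti < Tz.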

[3] = system: MDA-MB-231; experiment: Growth inhibition of human MDA-MB-231 cells assessed as cell growth at 10 '-4 M after 48 hrs by sulforhodamine B assay; settings: MDA-MB-231, 48 h, read-out: Activity
[4] = system: HL-60(TB); experiment: Growth inhibition of human HL-60(TB) cells assessed as cell growth at 10 '-8 M after 48 hrs by sulforhodamine B assay; settings: HL-60, 48 h, read-out: Activity
Method in brief: (§1)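 Five-dose NCI protocol with final concentrations of 0.01–100 µM and drug diluted from a DMSO stock (400× the top concentration) in medium with gentamicin. Cells were pre-incubated 24 h, then exposed 48 h at 37 °C. Suspension cells were fixed with 16% final TCA, SRB-stained and read at 515 nm. Percentage growth at each level was [(Ti−Tz)/(C−Tz)]×100, or [(Ti−Tz)/Tz]×100 when Ti < Tz.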

[5] = system: SK-MEL-5; experiment: Growth inhibition of human SK-MEL-5 cells assessed as cell growth at 10 '-5 M after 48 hrs by sulforhodamine B assay; settings: SK-MEL-5, 48 h, read-out: Activity
[6] = system: MDA-MB-468; experiment: Growth inhibition of human MDA-MB-468 cells assessed as growth inhibition at 10 uM after 48 hrs by sulforhodamine B assay; settings: MDA-MB-468, 48 h, read-out: GI
[7] = system: LOX IMVI; experiment: Growth inhibition of human LOXIMVI cells assessed as cell growth at 10 '-6 M after 48 hrs by sulforhodamine B assay; settings: read-out: Activity
[8] = system: ACHN; experiment: Growth inhibition of human ACHN cells assessed as cell growth at 10 '-7 M after 48 hrs by sulforhodamine B assay; settings: read-out: Activity
Method in brief: (§2)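 Percent growth at each of the five concentrations of the 48 h continuous-exposure NCI SRB screen. Drug stocks were in DMSO at 400× the top final concentration and diluted in medium with gentamicin. Growth was calculated as [(Ti-Tz)/(C-Tz)]×100 when Ti ≥ Tz, or [(Ti-Tz)/Tz]×100 when Ti < Tz. Tz plates were fixed at drug addition; untreated wells served as control. Absorbance was read at 515 nm.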

[9] = system: K562; experiment: Growth inhibition of human K562 cells assessed as cell growth at 10 '-4 M after 48 hrs by sulforhodamine B assay; settings: K562, 48 h, read-out: Activity
[10] = Growth inhibition of human NCI-ADR-RES cells assessed as cell growth at 10 '-8 M after 48 hrs by sulforhodamine B assay; settings: read-out: Activity
[11] = system: COLO 205; experiment: Growth inhibition of human COLO205 cells assessed as cell growth at 10 '-8 M after 48 hrs by sulforhodamine B assay; settings: COLO 205, 48 h, read-out: Activity
[12] = system: PC-3; experiment: Growth inhibition of human PC3 cells assessed as cell growth at 10 '-6 M after 48 hrs by sulforhodamine B assay; settings: PC-3, 48 h, read-out: Activity
[13] = system: M14; experiment: Growth inhibition of human M14 cells assessed as cell growth at 10 '-5 M after 48 hrs by sulforhodamine B assay; settings: M14, 48 h, read-out: Activity
[14] = system: UACC-257; experiment: Growth inhibition of human UACC257 cells after 48 hrs by sulforhodamine B assay; settings: UACC-257, 48 h
Method in brief: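 NCI 60-cell-line five-dose screen over 0.01, 0.1, 1, 10 and 100 µM, with 48 h continuous exposure at 37 °C and 5% CO2 after 24 h pre-incubation (5,000–40,000 cells/well). Cells were TCA-fixed (10% final for adherent, 16% for suspension), stained with SRB and read at 515 nm. GI50 was solved from [(Ti−Tz)/(C−Tz)]×100 = 50 against time-zero plates.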

[15] = system: NCI-H522; experiment: Growth inhibition of human NCI-H522 cells after 48 hrs by sulforhodamine B assay; settings: NCI-H522, 48 h
[16] = system: SK-MEL-2; experiment: Growth inhibition of human SK-MEL-2 cells assessed as cell growth at 10 '-8 M after 48 hrs by sulforhodamine B assay; settings: SK-MEL-2, 48 h, read-out: Activity
[17] = system: CCRF-CEM; experiment: Growth inhibition of human CCRF-CEM cells assessed as growth inhibition at 10 uM after 48 hrs by sulforhodamine B assay; settings: read-out: GI
Method in brief: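 NCI-60 primary single-dose screen at 10^-5 M, 48 h continuous exposure. Adherent cells were fixed with cold TCA (10% final) and suspension cells with 16% final TCA, then stained with 0.4% SRB in 1% acetic acid. Bound dye was solubilized in 10 mM Tris base and read at 515 nm. Output is growth percent relative to untreated controls, and GI% is 100 minus growth percent.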

[18] = system: MDA-MB-231; experiment: Growth inhibition of human MDA-MB-231 cells assessed as cell growth at 10 '-6 M after 48 hrs by sulforhodamine B assay; settings: MDA-MB-231, 48 h, read-out: Activity
[19] = Growth inhibition of human […] cells assessed as cell growth at 10 uM after 48 hrs by sulforhodamine B assay; settings: read-out: Activity
Method in brief: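 NCI-60 primary screen at a single dose of 10^-5 M. Output is mean growth percent of treated cells relative to untreated controls, where values between 0 and 100 indicate growth inhibition and values below 0 indicate cytotoxicity. Cells were plated 24 h before drug, incubated 48 h at 37 °C, 5% CO2, and stained with SRB after TCA fixation. Suspension cells were fixed with 80% TCA (16% final).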

[20] = system: CAKI-1; experiment: Growth inhibition of human CAKI-1 cells assessed as cell growth at 10 '-5 M after 48 hrs by sulforhodamine B assay; settings: CAKI-1, 48 h, read-out: Activity; method in brief: as §2
[21] = system: SK-OV-3; experiment: Growth inhibition of human SKOV3 cells assessed as cell growth at 10 '-8 M after 48 hrs by sulforhodamine B assay; settings: SK-OV-3, 48 h, read-out: Activity
[22] = system: HL-60(TB); experiment: Growth inhibition of human HL-60(TB) cells assessed as cell growth at 10 '-4 M after 48 hrs by sulforhodamine B assay; settings: HL-60, 48 h, read-out: Activity; method in brief: as §1
[23] = system: Malme-3M; experiment: Growth inhibition of human MALME-3M cells assessed as growth inhibition at 10 uM after 48 hrs by sulforhodamine B assay; settings: read-out: GI
[24] = system: MOLT-4; experiment: Growth inhibition of human MOLT4 cells assessed as cell growth at 10 '-6 M after 48 hrs by sulforhodamine B assay; settings: MOLT-4, 48 h, read-out: Activity
[25] = system: RXF 393; experiment: Growth inhibition of human RXF393 cells assessed as cell growth at 10 '-7 M after 48 hrs by sulforhodamine B assay; settings: RXF 393, 48 h, read-out: Activity
[26] = read-out: LD50 (the source's name)

Cc1cc(=O)oc2cc(OCCn3c(C)nn(-c4ccc(Cl)cc4)c3=O)ccc12
growth at 1 µM [1]: 68% | growth at 10 µM [2]: -14% | growth at 100 µM [3]: 11% | growth at 0.01 µM [4]: 101% | growth at 10 µM [5]: 13% | inhibition of growth at 10 µM [6]: 83.9% | growth at 1 µM [7]: 74% | growth at 0.1 µM [8]: 106% | growth at 100 µM [9]: 12% | growth at 0.01 µM [10]: 102% | growth at 0.01 µM [11]: 102% | growth at 1 µM [12]: 74% | growth at 10 µM [13]: 22% | TGI [14]: > 1 µM | CC50 [14, 26]: > 1 µM | GI50 [15]: 3.85 µM | TGI [15]: 3.82 µM | CC50 [15, 26]: > 1 µM | growth at 0.01 µM [16]: 104% | inhibition of growth at 10 µM [17]: 86.6% | growth at 1 µM [18]: 66% | growth at 10 µM [19]: 32.9% | growth at 10 µM [20]: 54% | growth at 0.01 µM [21]: 111% | growth at 100 µM [22]: 1% | inhibition of growth at 10 µM [23]: 67.1% | growth at 1 µM [24]: 100% | growth at 0.1 µM [25]: 90%
